Target: Induced myeloid leukemia cell differentiation protein Mcl-1 (Homo sapiens, UniProt Q07820)
Test: Inhibition of FITC-labelled BAK BH3 peptide to 6His-MBP tagged recombinant human MCL-1 (172 to 327 residues) expressed in Escherichia coli assessed as inhibition constant by fluorescence polarization competition assay
In short: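 Fluorescence polarization competition: compounds titrated into a mixture of MCL-1 (residues 172–327) and FITC-labelled BAK BH3 peptide. Displacement of the peptide was followed by the change in polarization, and Ki was derived from the competition titration.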

Sequence of Induced myeloid leukemia cell differentiation protein Mcl-1 (Q07820 whole entry, the tested form may be a part): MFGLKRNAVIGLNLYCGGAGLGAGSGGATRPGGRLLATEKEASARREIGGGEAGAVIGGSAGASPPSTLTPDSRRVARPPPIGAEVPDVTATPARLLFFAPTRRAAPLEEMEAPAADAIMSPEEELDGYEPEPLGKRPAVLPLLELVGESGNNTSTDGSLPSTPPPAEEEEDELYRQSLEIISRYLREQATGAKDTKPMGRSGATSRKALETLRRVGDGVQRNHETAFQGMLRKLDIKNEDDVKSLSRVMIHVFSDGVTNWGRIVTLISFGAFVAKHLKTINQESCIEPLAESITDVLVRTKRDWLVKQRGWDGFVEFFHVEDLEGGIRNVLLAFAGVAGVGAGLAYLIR

Ki [µM] | SMILES
> 500 | CC(C)CN(c1ccc(C(=O)O)cc1)S(=O)(=O)c1ccc(F)cc1 [4-(4-fluoro-N-isobutylphenyl-sulfonamido) benzoic acid]
> 500 | CC(C)CN(c1cccc(C(=O)O)c1)S(=O)(=O)c1ccc(F)cc1 [3-(4-fluoro-N-isobutylphenyl-sulfonamido) benzoic acid]
> 500 | CC(C)CN(c1cccc(C(=O)O)c1)S(=O)(=O)c1ccccc1 [3-(N-isobutylphenyl-sulfonamido) benzoic acid]
> 500 | CC(C)CN(c1cccc(C(=O)O)c1)S(=O)(=O)c1ccc(-c2ccccc2)cc1 [3-(N-isobutyl-[1,1'-biphenyl]-4-ylsulfonamido) benzoic acid]
> 500 | CC(C)CN(c1ccc(C(=O)O)cc1)S(=O)(=O)c1ccccc1 [4-(N-isobutylphenyl-sulfonamido) benzoic acid]
> 500 | CC(C)CN(c1ccc(C(=O)O)cc1)S(=O)(=O)c1ccc2ccccc2c1 [4-(N-isobutylnaphthalene-2-sulfonamido) benzoic acid]
